The values that follow come from ChEMBL document CHEMBL4622964, “Designing Dihydrofolate Reductase Inhibitors as X-ray Radiosensitizers to Reverse Radioresistance of Cervical Cancer” (ACS Med Chem Lett, 2020).

Data set [1] concerns HeLa. In words: Effect on dihydrofolate reductase protein expression in human HeLa cell lysates at 1 to 2 uM by Western blot analysis. The data set is classed as functional, cell-based.
For data set [2], the system named is HeLa. In words: Induction of mitochondrial dysfunction in human HeLa cells assessed as change in mitochondrial membrane potential at 1 uM incubated for 24 hrs by JC1 staining based flow cytometry (reference value: 1.3%). The data set is classed as functional. The method in brief:
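Mitochondrial membrane potential was assessed by JC-1 flow cytometry in HeLa cells treated at 1 μM without or with 4 Gy X-rays. Green fluorescence gives the proportion of cells with lost ΔΨm.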

A short description of data set [3]: Toxicity in BALB/c mouse xenografted with human HeLa cells assessed as liver damage by measuring effect on AST level at 4 mg/kg, iv administered every 3 days for 21 days. Type of data set: organism-based. The settings on record: in vivo. The method in brief: (§1)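 HeLa xenograft nude mice dosed at 4 mg/kg iv every 3 days over 21 days, alone or with X-rays; blood collected 24 h after last injection for serum biochemistry: ALT, AST (liver), BUN and uric acid (kidney).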

The test system of data set [4] is HeLa. In words: Induction of ROS generation in human HeLa cells by DHE fluorescent dye based microplate reader analysis relative to control. The data set is classed as functional. The method in brief: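 Intracellular ROS in HeLa cells were measured with the dihydroethidium probe, whose superoxide-oxidised product fluoresces red. Cells were treated with or without 4 Gy X-rays, then incubated with DHE. Fluorescence was read on a microplate reader and expressed as % of untreated cells.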

Data set [5] in a line: Toxicity in BALB/c mouse xenografted with human HeLa cells assessed as lung damage at 4 mg/kg, iv administered for every 3 days for 21 days and measured after 24 hrs post last dose in presence of 4 Gy X-ray irradiation by H and E staining based light microscopic analysis. The data set is classed as organism-based. The settings on record: in vivo. The method in brief: (§2)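 HeLa-tumor-bearing nude mice dosed at 4 mg/kg iv every 3 days for 21 days, alone or with X-rays; euthanized 24 h after last injection; heart, liver, lungs, kidneys and spleen sectioned and stained with H&E.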

For data set [6], the system named is HeLa. The data set is described as follows: Induction of mitochondrial dysfunction in human HeLa cells assessed as mitochondrial fission at 1 uM after 24 hrs by DAPI staining based fluorescence microscopic analysis. Type of data set: functional, cell-based. The method in brief: (§3)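 HeLa cells treated with 1 μM compound, without or with 4 Gy X-rays; mitochondrial morphology imaged by fluorescence microscopy after MitoTracker and DAPI co-staining.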

Data set [7] has as its system HeLa. The data set is described as follows: Induction of apoptosis in human HeLa cells assessed as caspase-3 activation at 1 uM using Ac-DEVD-AMC as substrate after 12 hrs in presence of 4 Gy X-ray radiation by fluorescence based assay relative to control. The data set is classed as functional. The method in brief: (§4)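 Caspase-3 and caspase-8 activities were measured in HeLa cells after 12 h at 1 μM, without or with 4 Gy X-rays. Mean ± SD of three independent experiments.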

The nature of data set [8]: Toxicity in BALB/c mouse xenografted with human HeLa cells assessed as liver damage at 4 mg/kg, iv administered for every 3 days for 21 days and measured after 24 hrs post last dose by H and E staining based light microscopic analysis. The settings on record: in vivo. Type of data set: organism-based. The method in brief: as §2
Data set [9] relates to HeLa. The data set is described as follows: Ratio of IC50 for antiproliferative activity against human HeLa cells assessed as reduction in cell viability incubated for 12 hrs to IC50 for antiproliferative activity against human HeLa cells assessed as reduction in cell viability preincubated for 12 hrs followed by 4 Gy irradiation and measured after 60 hrs by MTT assay. The data set is classed as functional. The method in brief:
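MTT viability assay in HeLa cancer cells, with the test agent alone (0 Gy) or combined with 4 Gy X-rays. IC50 values are in μM. Sensitivity enhancement ratio = IC50(0 Gy)/IC50(4 Gy).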

Data set [10] in a line: Drug localization in cytoplasm of human HeLa cells at 20 uM after 8 hrs by LysoTracker/DAPI staining based fluorescence microscopic analysis. The data set is classed as ADME, subcellular. The method in brief: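 HeLa cells pretreated with 20 μM compound; LysoTracker added 2 h and DAPI 30 min before each time point; compound green fluorescence (emission about 510 nm) overlaid with lysosome (red) and nucleus under fluorescence microscope.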

The test system of data set [11] is HeLa. In words: Antitumor activity against human HeLa cells xenografted in BALB/c mouse assessed as reduction in tumor growth at 4 mg/kg, iv administered for every 3 days for 21 days in presence of 4 Gy X-ray irradiation relative to control. Type of data set: functional. More on the design: scale not given: the % may be the effect or the level left. The method in brief:
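HeLa tumour-bearing nude mice were dosed at 4 mg/kg by tail-vein injection every 3 days over a 21-day period, with or without X-ray irradiation. Tumours were photographed and sectioned for H&E staining. Body weight was recorded over the 21 days.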

The nature of data set [12]: Toxicity in BALB/c mouse xenografted with human HeLa cells assessed as kidney damage by measuring effect on uric acid level at 4 mg/kg, iv administered every 3 days for 21 days. The data set is classed as organism-based. The settings on record: in vivo. The method in brief: as §1
Data set [13] relates to HeLa. The data set is described as follows: Induction of apoptosis in human HeLa cells assessed as caspase-8 activation at 1 uM using […] as substrate after 12 hrs in presence of 4 Gy X-ray radiation by fluorescence based assay relative to control. The data set is classed as functional. The method in brief:
as §4

In data set [14] the target is T1, Dihydrofolate reductase (Homo sapiens) (UniProt P00374).
T1 sequence (whole entry): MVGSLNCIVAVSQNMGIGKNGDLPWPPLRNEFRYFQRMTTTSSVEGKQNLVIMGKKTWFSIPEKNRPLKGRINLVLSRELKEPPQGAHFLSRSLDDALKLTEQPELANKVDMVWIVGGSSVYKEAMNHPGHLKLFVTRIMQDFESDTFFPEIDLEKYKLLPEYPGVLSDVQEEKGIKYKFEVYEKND
In words: Inhibition of DHFR in human HeLa cells at 10 uM relative to control. The data set is classed as cell-based. The method in brief:
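HeLa cells treated with compound; DHFR activity assayed in cell lysates, inhibition expressed relative to untreated control.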

The test system of data set [15] is HeLa. The data set is described as follows: Induction of mitochondrial dysfunction in human HeLa cells assessed as increase in mitochondrial fission at 1 uM after 24 hrs in presence of 4 Gy X-ray irradiation by DAPI staining based fluorescence microscopic analysis. Type of data set: functional, cell-based. The method in brief: as §3
The nature of data set [16]: Toxicity in BALB/c mouse xenografted with human HeLa cells assessed as heart damage at 4 mg/kg, iv administered for every 3 days for 21 days and measured after 24 hrs post last dose in presence of 4 Gy X-ray irradiation by H and E staining based light microscopic analysis. The data set is classed as organism-based. The settings on record: in vivo. The method in brief:
as §2

The subject of data set [17] is HeLa. In words: Induction of cell cycle arrest in human HeLa cells assessed as accumulation at G2/M phase at 1 uM after 48 hrs by propidium iodide staining based flow cytometric analysis (reference value: 17.7%). Type of data set: functional.

SMILES strings stand for the structures. Active and inactive are the calls of the source. The rule behind the calls is not given here.

Turning to `Nc1nc(N)c2nc3c(nc2n1)-c1cccc2cccc-3c12`, the result in the data set on HeLa [1], in the data set with HeLa [6] and with HeLa [15] was Active. Besides, the Activity with HeLa [2] is listed as 6.8%; in [3] it was “Non-Toxic”; in the data set with HeLa [4], 132%; in [5], “Non-Toxic”; in the data set on HeLa [7] it was 150%; in [8], “Non-Toxic”. In addition, the Activity in the data set with HeLa [11] is reported as 32%; in data set [12], “Non-Toxic”; in the data set with HeLa [13], 129%; in [16] it was “Non-Toxic”; in the data set on HeLa [17] it was 32.1%. Moreover, the “Ratio IC50” value in the data set with HeLa [9] is reported as 3.3. Besides, the Drug uptake result in data set [10] is listed as “Active”. Further, the inhibition in [14] stood at 76%.
